Published values of several laboratories.
Each line is one published result; the experiments were not run side by side.

Structure (SMILES) | target or system | assay | test system | conditions | measurement | result
CCCCNC(=O)Oc1ccc(OCc2ccccc2)cc1 |  | metabolic stability | male Wistar rat, liver S9 | 1 µM, pH 7.4 | half-life | 7 min
COc1ccc(S(=O)(=O)Oc2ccc3c(c2)Oc2nc4c(c(N)c2C3c2cccc(OC)c2)CCCC4)cc1 (stereo not drawn) | SH-SY5Y | cell growth or viability, MTT |  | 1.6 µM | viability | 84.3%
CCCCCn1nc(C(=O)Nc2cccc3ccccc23)c2ccccc21 |  | metabolic stability | Sprague-Dawley rat, liver microsomes | 1 µM, pH 7.4 | half-life | 1.61 min
CC[C@@H]1CN2CCc3c([nH]c4cccc(OC)c34)[C@H]2C[C@@H]1/C(=C\OC)C(=O)OC | mouse Hepatocyte | metabolic stability | hepatocytes |  | half-life | 11.2 min
Nc1c2c(nc3c1C(c1ccc(Cl)c(Cl)c1)c1ccc(OCC(=O)c4ccc(Cl)cc4)cc1O3)CCCC2 (stereo not drawn) | SH-SY5Y | cell growth or viability, MTT |  | 0.4 µM | viability | 89.5%
C[C@]12CC[C@H](n3ccnc3)CC1=CC[C@@H]1[C@@H]2CC[C@]2(C)C(n3cnc4ccccc43)=CC[C@@H]12.Cl.Cl |  |  | male CD-1 mouse, plasma | intravenous, 1 mg/kg | AUC(0-t) | 1870 ng·h/mL
Nc1c2c(nc3c1C(c1ccc(Cl)c(Cl)c1)c1ccc(OCC(=O)c4ccccc4)cc1O3)CCCC2 (stereo not drawn) | SH-SY5Y | cell growth or viability, MTT |  | 25 µM | viability | 45.9%
Cc1cc(C)nc(Nc2ncc(C(=O)NCCc3c(C)[nH]c4ccccc34)cn2)c1 |  | chemical stability | simulated intestinal fluid | 10 µM, pH 6.8 | half-life | 197 min
COc1cc2c(cc1NC(=O)c1ccc(C(C)(C)C#N)cc1)CCCCC2 | NHDF | cell growth or viability, ATP luminescence |  | 24 h | CC50 | 3.57 µM
Nc1c2c(nc3c1C(c1cccc([N+](=O)[O-])c1)c1ccc(OS(=O)(=O)c4ccc(F)cc4)cc1O3)CCCC2 (stereo not drawn) | SH-SY5Y | cell growth or viability, MTT |  | 6.3 µM | viability | 63.4%
CCC[C@@](N)(CO)CCc1ccc(OCCCCCC(C)C)cc1 |  |  | mouse, plasma | oral, 10 mg/kg | AUC(0-t) | 227 nM·h
COc1cc2c(cc1C(=O)Nc1ccc(C(C)(C)C#N)cc1)CCCCC2 | NHDF | cell growth or viability, ATP luminescence |  | 24 h | CC50 | 94 µM
